Ki and IC50 data for 30 molecules are collected here from ChEMBL document CHEMBL1128176 (J Med Chem, 1995).

One may read the Ki as the dissociation constant of the complex between target and ligand, obtained from inhibition or displacement. A low value points to a stronger hold on the target. As usually defined, the IC50 is the concentration needed to halve the response being measured.

For test [1], the target named is T1, Leukotriene B4 receptor (Homo sapiens, UniProt Q9NPC1+Q15722). The experiment in a line: Binding affinity towards human LTB4 receptor measured as inhibition of binding of [3H]LTB4 to isolated human neutrophils.
Test [2] has as its target Leukotriene B4 receptor (Cavia porcellus). Put plainly: Binding affinity towards Leukotriene B4 receptor guinea pig lung membrane using [3H]LTB4 as radioligand.
Test [3] addresses T1, Leukotriene B4 receptor. The experiment in a line: Inhibition of LTB4 induced expression of human neutrophil integrin CD11b/CD18. The test is classed as functional. Summed up:
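Human neutrophils stimulated with LTB4; test agents, mostly as sodium salts, dissolved in dilute sodium bicarbonate vehicle. Integrin CD11b/CD18 surface expression read by flow cytometry. IC50 derived from inhibition of LTB4-induced up-regulation. Where SEM is given, the value is the mean of at least four determinations.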

In the case of `CCc1cc(-c2ccccc2)c(O)cc1OCCCOc1ccc2c(=O)c3ccccc3oc2c1CCC(=O)O`, the Ki at Leukotriene B4 receptor [1] was found to be 22 nM; in test [2], 12 nM.

Regarding `CCc1cc(-c2ccc(F)cc2)c(O)cc1OCCCOc1ccc2c(=O)c3ccccc3oc2c1CCC(=O)O`, the Ki at Leukotriene B4 receptor [1] is reported as 36 nM; in test [2], 4 nM.

Take `CCCc1c(OCCCCCOc2cc(O)c(-c3ccc(F)cc3)cc2CC)cccc1Oc1ccccc1C(=O)O`: the IC50 at Leukotriene B4 receptor [3] is on record as 9.5 nM. Moreover, the Ki stood at 150 nM at Leukotriene B4 receptor [1] and 6.8 nM in test [2].

In the case of `CCc1cc(-c2ccc(F)cc2)c(O)cc1OCCCOc1cccc(OCCCCC(=O)O)c1CCC(=O)O`, the IC50 against Leukotriene B4 receptor [3] is listed as 13 nM. This molecule displayed a Ki on Leukotriene B4 receptor [1] of 2.3 nM.

Take `CCCCc1c(OCCCOc2cc(O)c(-c3ccc(F)cc3)cc2CC)cccc1Oc1ccccc1C(=O)O`: the IC50 at Leukotriene B4 receptor [3] is listed as 14 nM. In addition, the Ki stood at 34 nM on Leukotriene B4 receptor [1] and 16 nM in test [2].

In turn, `CCCc1c(OCCCCOc2cc(O)c(-c3ccc(F)cc3)cc2CC)cccc1Oc1ccccc1C(=O)O` came in with an IC50 at Leukotriene B4 receptor [3] of 5.1 nM. Besides, the Ki on Leukotriene B4 receptor [1] is listed as 39 nM; in test [2], 19 nM.

`CCCc1cc(CC)c(OCCCCCC(C)(C)c2nn[nH]n2)cc1O` returned a Ki at Leukotriene B4 receptor [1] of 9.3 nM.

As to `CCc1cc(-c2ccc(F)cc2)c(O)cc1OCCCOc1ccccc1CCc1nnn[nH]1`, the Ki (on Leukotriene B4 receptor [1]; in test [2]) was 15 nM each time.

On Leukotriene B4 receptor [3], `CCCc1c(OCCCOc2cc(O)c(-c3ccc(F)cc3)cc2CC)ccc2c1OC(C(=O)O)CC2` (stereo not drawn) displayed an IC50 of 17 nM. Further, the Ki is recorded as 3.8 nM on Leukotriene B4 receptor [1] and 4.4 nM in test [2].

Take `CCc1cc(-c2ccc(F)cc2)c(O)cc1OCCCOc1cccc(Oc2ccccc2C(=O)O)c1CC(C)C`: the IC50 against Leukotriene B4 receptor [3] stood at 8.5 nM. The Ki on Leukotriene B4 receptor [1] stood at 36 nM; in test [2], 14 nM.

Turning to `CCc1cc(-c2ccc(F)cc2)c(O)cc1OCCCOc1cccc(Oc2ccccc2C(=O)O)c1Cc1ccccc1`, the IC50 against Leukotriene B4 receptor [3] was 220 nM. Also, the Ki amounted to 390 nM at Leukotriene B4 receptor [1] and 55 nM in test [2].

Molecule `CCCc1c(OCCCOc2cc(O)c(-c3ccccc3)cc2CC)cccc1Oc1ccccc1C(=O)O` gave an IC50 on Leukotriene B4 receptor [3] of 11 nM. The Ki worked out at 19 nM at Leukotriene B4 receptor [1] and 16 nM in test [2].

Take `CCCc1c(OCCCOc2cc(O)c(-c3ccc(F)cc3)cc2CC)cccc1Oc1cccc(F)c1C(=O)O`: the IC50 against Leukotriene B4 receptor [3] came out at 2.5 nM. Also, the Ki on Leukotriene B4 receptor [1] came to 4.4 nM; in test [2], 9.5 nM.

For `CCCc1c(OCCCOc2cc(O)c(-c3ccc(F)cc3)cc2CC)cccc1C(=O)c1ccccc1C(=O)O`, on Leukotriene B4 receptor [3], the IC50 is reported as 13 nM. Moreover, the figures for the Ki (on Leukotriene B4 receptor [1]; in test [2]) were 35 nM and 11 nM, respectively.

At Leukotriene B4 receptor [3], `CCc1cc(-c2ccc(F)cc2)c(O)cc1OCCCOc1cccc(OCCCCC(=O)N(C)C)c1CCC(=O)O` returned an IC50 of 7.8 nM. This molecule also returned a Ki at Leukotriene B4 receptor [1] of 3.1 nM.

In turn, `CCCc1c(OCCCOc2cc(O)c(-c3ccc(F)cc3)cc2CC)cccc1Sc1ccccc1C(=O)O` gave an IC50 at Leukotriene B4 receptor [3] of 7.4 nM. The Ki on Leukotriene B4 receptor [1] turned out to be 350 nM; in test [2], 11 nM.

Consider `CCCc1c(OCCCOc2cc(O)c(-c3ccc(F)cc3)cc2CC)cccc1[S+]([O-])c1ccccc1C(=O)O` (stereo not drawn), for which, on Leukotriene B4 receptor [3], the IC50 was 95 nM. Also, the Ki on Leukotriene B4 receptor [1] was 14 nM; in test [2], 1.4 nM.

`CCc1cc(-c2ccc(F)cc2)c(O)cc1OCCCOc1cccc(OC)c1CCC(=O)O` gave an IC50 against Leukotriene B4 receptor [3] of 64 nM. Further, the Ki at Leukotriene B4 receptor [1] worked out at 8.3 nM; in test [2], 6.4 nM.

The molecule `CCc1cc(-c2ccc(F)cc2)c(O)cc1OCCCOc1ccccc1CCC(=O)O` gave an IC50 against Leukotriene B4 receptor [3] of 31 nM. In addition, the Ki on Leukotriene B4 receptor [1] is reported as 8 nM; in test [2], 3.8 nM.

`CCc1cc(-c2ccc(N(C)C)cc2)c(O)cc1OCCCCCC(C)(C)c1nn[nH]n1` came in with a Ki on Leukotriene B4 receptor [1] of 16 nM.

Take `CCc1cc(-c2cccc(C(F)(F)F)c2)c(O)cc1OCCCCCC(C)(C)c1nn[nH]n1`: the inhibitory constant (Ki) at Leukotriene B4 receptor [1] was 33 nM.

As for `CCc1cc(-c2ccc(F)cc2)c(O)cc1OCCCOc1ccc2c(=O)c3cc(C(=O)O)ccc3oc2c1CCC(=O)O`, the Ki is 0.47 nM on Leukotriene B4 receptor [1] and 0.04 nM in test [2].

For the molecule `CCc1cc(-c2ccccn2)c(O)cc1OCCCCCC(C)(C)c1nn[nH]n1`, the Ki at Leukotriene B4 receptor [1] amounted to 453 nM.

In the case of `CCc1cc(-c2ccc(F)cc2)c(O)cc1OCCCOc1cccc(OCCCCc2nnn[nH]2)c1CCC(=O)O`, the Ki at Leukotriene B4 receptor [1] is recorded as 2.3 nM. This Ki is about 200-fold lower than that of the molecule before.

For the molecule `CCc1cc(-c2ccccc2)c(O)cc1OCCCOc1ccc2c(=O)c3cc(C(=O)O)ccc3oc2c1CCC(=O)O`, the values for the Ki (at Leukotriene B4 receptor [1]; in test [2]) were 0.51 nM and 0.11 nM, respectively.

Consider `CCCc1c(OCCCOc2cc(O)c(-c3ccc(F)cc3)cc2CC)cccc1Oc1ccccc1CC(=O)O`, for which, at Leukotriene B4 receptor [3], the IC50 came to 7.8 nM. In addition, the figures for the Ki (on Leukotriene B4 receptor [1]; in test [2]) were 210 nM and 8.4 nM, respectively.

Consider `CCCc1c(OCCCOc2cc(O)c(-c3ccccc3)cc2CC)ccc2c1OC(C(=O)O)CC2` (stereo not drawn), for which the IC50 against Leukotriene B4 receptor [3] amounted to 110 nM. Also, the Ki stood at 3.3 nM on Leukotriene B4 receptor [1] and 2.8 nM in test [2].

The molecule `CCCc1c(OCCCOc2cc(O)c(-c3ccc(F)cc3)cc2CC)cccc1Oc1cc(F)ccc1C(=O)O` came in with an IC50 against Leukotriene B4 receptor [3] of 2.7 nM. In addition, the Ki stood at 48 nM on Leukotriene B4 receptor [1] and 19 nM in test [2].

On Leukotriene B4 receptor [3], `CCCc1c(OCCCOc2cc(O)c(-c3ccccc3)cc2CC)cccc1Oc1cccc(F)c1C(=O)O` gave an IC50 of 3.2 nM. Further, the Ki is on record as 10 nM on Leukotriene B4 receptor [1] and 14 nM in test [2].

`CCCc1c(OCCCOc2cc(O)c(-c3ccc(F)cc3)cc2CC)cccc1Oc1ccccc1C(=O)O` [ETALOCIB] showed an IC50 against Leukotriene B4 receptor [3] of 3.3 nM. Further, the Ki on Leukotriene B4 receptor [1] was determined as 17 nM; in test [2], 6.6 nM.
